# Measured values of several laboratories.
# Compare with care: the assays were run in different laboratories.
# Target: Mitogen-activated protein kinase kinase kinase 5 (MAP3K5, Homo sapiens, UniProt Q99683)
# One construct used (Q99683 1-1374): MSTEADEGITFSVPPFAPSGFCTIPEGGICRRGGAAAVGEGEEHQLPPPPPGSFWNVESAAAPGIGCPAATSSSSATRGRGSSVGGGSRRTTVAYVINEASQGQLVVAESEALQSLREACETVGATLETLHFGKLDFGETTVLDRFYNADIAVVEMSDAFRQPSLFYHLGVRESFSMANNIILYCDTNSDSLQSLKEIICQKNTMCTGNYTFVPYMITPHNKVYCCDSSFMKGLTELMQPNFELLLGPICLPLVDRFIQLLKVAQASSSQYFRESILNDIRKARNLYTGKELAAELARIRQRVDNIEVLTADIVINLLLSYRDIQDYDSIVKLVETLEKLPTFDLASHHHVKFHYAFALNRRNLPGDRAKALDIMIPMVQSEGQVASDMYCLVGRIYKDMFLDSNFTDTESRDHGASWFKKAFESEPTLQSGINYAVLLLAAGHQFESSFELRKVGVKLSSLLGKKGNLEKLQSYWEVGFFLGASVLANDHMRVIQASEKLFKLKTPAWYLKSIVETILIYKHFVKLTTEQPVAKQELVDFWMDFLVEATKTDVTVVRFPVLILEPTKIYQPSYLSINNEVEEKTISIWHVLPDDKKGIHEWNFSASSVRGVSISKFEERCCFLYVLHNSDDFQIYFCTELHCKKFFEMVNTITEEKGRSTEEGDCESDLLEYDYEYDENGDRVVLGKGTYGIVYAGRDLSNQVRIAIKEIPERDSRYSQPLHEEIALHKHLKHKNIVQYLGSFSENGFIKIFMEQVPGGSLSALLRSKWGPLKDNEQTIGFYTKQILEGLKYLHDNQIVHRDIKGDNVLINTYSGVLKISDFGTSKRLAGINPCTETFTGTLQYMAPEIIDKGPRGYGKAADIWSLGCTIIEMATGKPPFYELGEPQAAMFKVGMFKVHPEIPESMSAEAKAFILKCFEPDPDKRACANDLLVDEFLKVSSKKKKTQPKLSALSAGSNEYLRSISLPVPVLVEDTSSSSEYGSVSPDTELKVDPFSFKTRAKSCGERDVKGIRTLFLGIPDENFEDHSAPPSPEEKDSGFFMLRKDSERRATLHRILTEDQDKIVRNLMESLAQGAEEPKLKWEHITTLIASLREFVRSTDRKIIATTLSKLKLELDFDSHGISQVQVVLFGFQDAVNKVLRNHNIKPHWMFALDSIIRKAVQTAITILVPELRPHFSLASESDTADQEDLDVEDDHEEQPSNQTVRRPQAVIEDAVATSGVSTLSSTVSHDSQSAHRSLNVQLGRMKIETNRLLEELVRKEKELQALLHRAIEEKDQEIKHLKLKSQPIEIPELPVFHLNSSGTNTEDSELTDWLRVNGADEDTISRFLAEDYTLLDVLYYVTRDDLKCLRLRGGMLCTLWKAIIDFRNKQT
Compound,assay,test system,setting,measurement,result
CC/C(=N\NC(=O)NCc1cccc(O)c1)c1ccc(O)c(C)c1O,"enzyme activity, inhibitor",,0.1 µM,inhibition,4%
Cn1c2c(Cl)c(Cl)ccc2c2cc(N)[nH]c(=O)c21,"thermal stability, DSF",,10 µM,ΔTm,1.5 °C
Cc1ccc(NC(=O)c2ccc(C)c(C(F)(F)F)c2)cc1C#Cc1nn(C2CCC(O)CC2)c2ncnc(N)c12 (stereo not drawn),cell-free assay,,10 µM,remaining signal,127%
COc1cc(/C=C/C(=O)CC(=O)/C=C/c2ccc(O)c(OC)c2)ccc1O,"enzyme activity, inhibitor",,1 µM,activity vs control,101%
Cc1cc(NC(=O)c2cccc3cc(-c4cccc5[nH]nc(N)c45)ccc23)ccc1F,"enzyme activity, inhibitor",,0.1 µM,activity vs control,109%
CNCc1ccc(-c2cc(-c3nc(-c4ccc(S(=O)(=O)C(C)C)cc4)cnc3N)on2)cc1,"enzyme activity, inhibitor",,0.4 µM,inhibition,0%
CN(C)c1ncnc(-c2ccc3nc(Nc4cc(CN5CCN(C(=O)CC(F)(F)F)CC5)ccn4)[nH]c3c2)c1Cl,"cell-free assay, competition with immobilised ligand",,1 µM,remaining binding,100%
COc1cc(Cl)c(C(=O)N[C@@H](CN[C@H]2CC[C@@H](N)CC2)Cc2ccc(C#N)cc2)cc1-c1ccc(CN[C@H](C)c2ccc(C)cc2)o1,"enzyme activity, inhibitor",,1 µM,remaining activity,94%
Cc1ccc(Nc2nccc(N(C)c3ccc4c(C)n(C)nc4c3)n2)cc1S(N)(=O)=O,"enzyme activity, inhibitor",,10 µM,inhibition,5%
CCN1CCC2(CC1)NC(=O)c1c(c3ccc(Cl)c(Cl)c3n1C)C2C#N (racemic),"thermal stability, DSF",,10 µM,ΔTm,0.1 °C
CCN1CCN(Cc2ccc(NC(=O)c3ccc(C)c(Oc4ccnc5[nH]ccc45)c3)cc2C(F)(F)F)CC1,"target engagement in cells, inhibitor, chemoproteomics",A-375,5 µM,inhibition,-27.1%
O=C(Nc1cnn(-c2csc(C(=O)NC3COC3)c2)c1)Nc1ccccc1Cl,"enzyme activity, inhibitor",,5 µM,remaining activity,91.2%
CN1CCC2(CC1)NC(=O)c1c(c3ccc(Cl)c(Cl)c3n1C)C2C#N (racemic),"thermal stability, DSF",,10 µM,ΔTm,0.3 °C
CC(=O)N1CCC(c2ccc(C(=O)NC3=NCCN3)cc2C(F)(F)F)CC1,"cell-free assay, competition with immobilised ligand",,1 µM,remaining binding,100%
CN1CC(Oc2cnc(C#N)cc2-c2ccn3nc(NC(=O)C4CC4)cc3c2)C1,"enzyme activity, inhibitor",,1 µM,inhibition,-2%
O=C1NC(=O)c2cc(Nc3ccc(F)cc3)c(Nc3ccc(F)cc3)cc21,cell-free assay,,0.5 µM,remaining signal,96.6%
CS(=O)(=O)N1CCCC(NC(=O)[C@H](CCC2CCCCC2)NC(=O)c2ccc(CNc3ncnc4c3nnn4-c3ccccc3)cc2)C1 (stereo partly drawn),"cell-free assay, competition with immobilised ligand",,0.1 µM,remaining binding,100%
COc1cccc2c(NCc3ccccc3)nc(-n3c(N)nc4ccccc43)nc12,"target engagement in cells, inhibitor, chemoproteomics",,20 mM,inhibition,-7.6%
c1ccc(N2CCN(Cc3nc4ccccc4[nH]3)CC2)nc1,"binding, competition with immobilised ligand",,1 µM,remaining binding,93%
CNC(=O)c1cc(Oc2ccc(NC(=O)Nc3ccc(Cl)c(C(F)(F)F)c3)cc2)ccn1,"enzyme activity, inhibitor",,10 µM,inhibition,9%
CC(C)c1ccc(NC(=O)c2cccs2)c(-c2nc3ccccc3[nH]c2=O)c1,"enzyme activity, inhibitor",,1 µM,activity vs control,107%
FC(F)(F)Oc1cccc(-c2cnc3ccc(-c4ccncc4)nn23)c1,"enzyme activity, inhibitor, radiometric",,1 µM,activity vs control,88%
CCN(CC)CCNC(=O)c1c(C)[nH]c(/C=C2\C(=O)Nc3ccc(F)cc32)c1C,"enzyme activity, inhibitor",,10 µM,inhibition,38%
Cn1c2c(c3ccc(Cl)c(Cl)c31)C(C#N)C1(CCOCC1)NC2=O (stereo not drawn),"thermal stability, DSF",,10 µM,ΔTm,0.4 °C
CCCCN(CCCC)C(=O)CN1C[C@H](c2cc(OC)c3c(c2)OCO3)[C@@H](C(=O)O)[C@@H]1CC(C)(C)CCC,"cell-free assay, competition with immobilised ligand",,1 µM,remaining binding,100%
CCN(CC)c1ccc(C2=NNC(=O)CC2C)cc1[N+](=O)[O-] (stereo not drawn),"enzyme activity, inhibitor",,10 µM,remaining activity,101%
COc1ccc2c(c1)O[C@H](c1ccc(OC)c(OC)c1)C[C@@H]2NC(=O)C1(c2ccc3c(c2)OC(F)(F)O3)CC1,"cell-free assay, competition with immobilised ligand",,1 µM,remaining binding,100%
CC1(C)NC(=O)c2[nH]c3c(Cl)c(Cl)ccc3c2C1C#N (stereo not drawn),"thermal stability, DSF",,10 µM,ΔTm,1.6 °C
N#CCCc1ccc2c(c1)-c1[nH]c3ccc([N+](=O)[O-])cc3c1CC(=O)N2,cell-free assay,,0.5 µM,remaining signal,101%
COc1cc(Nc2cnc(C#N)c(O[C@H](C)CN(C)C)n2)ncc1-c1cnn(C)c1,"enzyme activity, inhibitor, radiometric",,10 µM,remaining activity,67%
CC(C)(C)c1nc2c(s1)c1nc(N)ncc1c1ccc(NS(=O)(=O)c3c(F)cccc3F)c(F)c12,"enzyme activity, inhibitor, radiometric",,1 µM,remaining activity,104%
CNC(=O)Nc1ccc2c(c1)[C@@]1(CC2)OC(=O)N(CC(=O)N(Cc2ccc(F)cc2)[C@@H](C)C(F)(F)F)C1=O,"cell-free assay, competition with immobilised ligand",,1 µM,remaining binding,100%
N#CC1c2c([nH]c3c(Cl)c(Cl)ccc23)C(=O)NC12CCCCC2 (racemic),"thermal stability, DSF",,10 µM,ΔTm,0.6 °C
CO[C@@H](C)c1c(Nc2ccc([C@@H](N(C)C(=O)C3CCS(=O)(=O)CC3)C(F)(F)F)cc2)cnc2cc(Cl)nn12,"cell-free assay, competition with immobilised ligand",,1 µM,remaining binding,81%
CCN1CCN(Cc2ccc(NC(=O)c3ccc(C)c(/C=C/c4cnc5[nH]ccc5c4OC)c3)cc2C(F)(F)F)CC1,"target engagement in cells, inhibitor, chemoproteomics",A-375,0.5 µM,inhibition,-26.3%
FC(F)c1nc2ccccc2n1-c1nc(N2CCOCC2)nc(N2CCOCC2)n1,"enzyme activity, inhibitor",,10 µM,remaining activity,90%
